These results are taken from paper PMC11022931 (Blood, 2022).

A word on the Kd: it is the constant that tells how readily two partners part at equilibrium. Broadly, the Cmax is the peak of the concentration-time curve.

Bounds are passed on as bounds.

One data set concerns the target CXCL12 (Homo sapiens, UniProt P48061). The following applies: read-out: KD of CXCL12 binding to CCL5; cited from earlier work.
Data set [1] in a line: i[VREY]4 pharmacokinetics, plasma ELISA. The class given is in vivo, C57BL/6J mice. The following applies: C57BL/6J, mouse, ip, 75 ug. The essentials:
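Biotinylated test compound (75 µg) was injected i.p. into mice. Plasma levels of the biotinylated peptide were measured by ELISA at several time points after injection. Data are means ± SD.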
In general terms: ELISA stands for enzyme-linked immunosorbent assay.

The test system of data set [2] is mouse platelets. In words: i[VREY]4-biot binding to mouse platelets, flow cytometry. Format: cell-based. (In general: Flow cytometry measures light scatter and fluorescence of single cells or particles in a stream.)
Data set [3] relates to human platelets. Put plainly: Platelet activation by PAC-1 and P-selectin staining, flow cytometry. Format: cell-based. Particulars: human blood, remibrutinib 0.1 µM 30 minutes at 37°C, CXCL12 0.1 μg/mL, CRP-XL 0.01 μg/mL, n = 6.
Data set [4] has as its system human platelets. In words: Multiple electrode aggregometry. The class given is cell-based. Particulars: MEA, human blood; for effect on platelet aggregation induced by human plaque homogenate: plaque 833 µg/mL, AMD3465 100 nM, i[VREY]4 5 µM.
Another data set concerns the target 15N-labeled CXCL12 (Homo sapiens, UniProt P48061). In words: 15N HSQC NMR titration of CXCL12 with i[VREY]4. Format: binding. The following applies: 20 µM 15N-CXCL12, i[VREY]4 20, 40, 200 µM; 25 mM KPi pH 7.1; 25 °C.
Data set [5] concerns mouse platelets. Put plainly: MEA in mouse blood activated with collagen. Format: cell-based. The following applies: 1 µg/mL collagen, 5 µM i[VREY]4, n = 6-8. The essentials:
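Blood came from mice with megakaryocyte-lineage Cxcl12 deletion (Pf4-Cre × Cxcl12 fl/fl, Apoe-/- background) or from Cxcl12 wt/wt controls. It was mixed with 1 µg/mL collagen with or without 5 µM test compound, and aggregation was measured by multiple electrode aggregometry (Multiplate), n=6-8 mice. Data are means ± SD.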

Data set [6] deals with CXCL12 on human platelets (Homo sapiens, UniProt P48061). In words: Detection of CXCL12 on human platelets with anti-CXCL12 antibodies. Format: cell-based. The following applies: human blood, CXCL12 0.1 µg/mL or collagen 1 µg/mL.
The test system of data set [7] is human platelets. In words: i[VREY]4-biot binding and proximity ligation with CXCL12 on human platelets. Particulars: flow cytometry, resting vs collagen-activated, n = 6. Format: cell-based.
For the next data set, the system named is CXCR4. Put plainly: CXCR4 internalization on human platelets, flow cytometry. Format: cell-based. Particulars: CXCL12 0.1 µg/mL, i[VREY]4 5 µM. In a few lines: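 Human blood diluted 1:1 with PBS and treated with recombinant CXCL12 (0.1 µg/mL), collagen (1 µg/mL) and test compound (5 µM). Platelet-surface CXCR4 was stained with anti-CXCR4 clone 12G5 and measured by flow cytometry. Data are means ± SD of independent experiments, analysed by one-way ANOVA with Tukey's multiple comparison test.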

For CCL5: recombinant human chemokine CCL5, the Kd in the data set with CXCL12 is 578 ± 61 nM.

With `CC[C@H](C)[C@H](NC(=O)[C@H](Cc1ccc(O)cc1)NC(=O)[C@H](CCC(=O)O)NC(=O)[C@H](CCCNC(=N)N)NC(=O)[C@@H](NC(=O)[C@H](Cc1c[nH]c2ccccc12)NC(=O)[C@H](CCCCN)NC(=O)[C@H](CCCCN)NC(=O)[C@H](CCC(=O)O)NC(=O)CNC(=O)CON=C(C)CCCC(=O)NCCCC[C@@H]1NC(=O)[C@H](CCC(=O)O)NC(=O)[C@H](CCCCNC(=O)CCCC(C)=NOCC(=O)NCC(=O)N[C@@H](CCC(=O)O)C(=O)N[C@@H](CCCCN)C(=O)N[C@@H](CCCCN)C(=O)N[C@@H](Cc2c[nH]c3ccccc23)C(=O)N[C@H](C(=O)N[C@@H](CCCNC(=N)N)C(=O)N[C@@H](CCC(=O)O)C(=O)N[C@@H](Cc2ccc(O)cc2)C(=O)N[C@H](C(=O)N[C@@H](CC(N)=O)C(=O)N[C@@H](CO)C(=O)N[C@@H](CC(C)C)C(=O)N[C@@H](CCC(=O)O)C(=O)N[C@@H](CCSC)C(=O)N[C@@H](CO)C(=O)O)[C@@H](C)CC)C(C)C)NC(=O)[C@@H]2CCCN2C(=O)[C@H](CSC2CC(=O)N(CCCCCC(=O)NNC(=O)CCCC[C@@H]3SC[C@@H]4NC(=O)N[C@@H]43)C2=O)NC(=O)[C@H](CCCCNC(=O)CCCC(C)=NOCC(=O)NCC(=O)N[C@@H](CCC(=O)O)C(=O)N[C@@H](CCCCN)C(=O)N[C@@H](CCCCN)C(=O)N[C@@H](Cc2c[nH]c3ccccc23)C(=O)N[C@H](C(=O)N[C@@H](CCCNC(=N)N)C(=O)N[C@@H](CCC(=O)O)C(=O)N[C@@H](Cc2ccc(O)cc2)C(=O)N[C@H](C(=O)N[C@@H](CC(N)=O)C(=O)N[C@@H](CO)C(=O)N[C@@H](CC(C)C)C(=O)N[C@@H](CCC(=O)O)C(=O)N[C@@H](CCSC)C(=O)N[C@@H](CO)C(=O)O)[C@@H](C)CC)C(C)C)NC(=O)[C@H](CCCCN)NC(=O)[C@H](CCCCNC(=O)CCCC(C)=NOCC(=O)NCC(=O)N[C@@H](CCC(=O)O)C(=O)N[C@@H](CCCCN)C(=O)N[C@@H](CCCCN)C(=O)N[C@@H](Cc2c[nH]c3ccccc23)C(=O)N[C@H](C(=O)N[C@@H](CCCNC(=N)N)C(=O)N[C@@H](CCC(=O)O)C(=O)N[C@@H](Cc2ccc(O)cc2)C(=O)N[C@H](C(=O)N[C@@H](CC(N)=O)C(=O)N[C@@H](CO)C(=O)N[C@@H](CC(C)C)C(=O)N[C@@H](CCC(=O)O)C(=O)N[C@@H](CCSC)C(=O)N[C@@H](CO)C(=O)O)[C@@H](C)CC)C(C)C)NC(=O)[C@@H]2CCCN2C(=O)CNC1=O)C(C)C)C(=O)N[C@@H](CC(N)=O)C(=O)N[C@@H](CO)C(=O)N[C@@H](CC(C)C)C(=O)N[C@@H](CCC(=O)O)C(=O)N[C@@H](CCSC)C(=O)N[C@@H](CO)C(=O)O` (some centres unmarked) [i[VREY]4-biot], the highest level in data set [1] (Cmax) was 1970 ng/mL. The “binding to the surface of unactivated mouse platelets” value with mouse platelets [2] (resting conditions, flow cytometry) is listed as “No binding was observed”. For the same compound, the “binding to the surface of mouse platelets, wild type vs CXCR4 knockout” value in the data set on mouse platelets [2] (resting or 10 µg/mL collagen, streptavidin-FITC flow cytometry, n = 3-5) was “required platelet activation and CXCR4”.

Turning to `C=CC(=O)N(C)CCOc1c(N)ncnc1-c1cc(F)cc(NC(=O)c2ccc(C3CC3)cc2F)c1C` [remibrutinib], the “effect on P-selectin expression and integrin αIIbβ3 activation by CRP-XL combined with CXCL12” value in the data set with human platelets [3] is reported as “reversed”.

As to “CXCL12: recombinant human chemokine CXCL12, platelet agonist”, the “CXCL12 concentration that induced platelet aggregation” value with human platelets [4] (recombinant CXCL12 alone, n = 5-10) is on record as ≥ 100 ng/mL.

On to `c1ccc(CNCc2ccc(CN3CCCNCCNCCCNCC3)cc2)nc1` [AMD3465, reference compound], for which, in the data set with human platelets [4], the “effect on platelet aggregation induced by human plaque homogenate” value is “reduced”.

Take `CC[C@H](C)[C@H](NC(=O)[C@H](Cc1ccc(O)cc1)NC(=O)[C@H](CCC(=O)O)NC(=O)[C@H](CCCNC(=N)N)NC(=O)[C@@H](NC(=O)[C@H](Cc1c[nH]c2ccccc12)NC(=O)[C@H](CCCCN)NC(=O)[C@H](CCCCN)NC(=O)[C@H](CCC(=O)O)NC(=O)CNC(=O)CON=C(C)CCCC(=O)NCCCC[C@@H]1NC(=O)[C@H](CCC(=O)O)NC(=O)[C@H](CCCCNC(=O)CCCC(C)=NOCC(=O)NCC(=O)N[C@@H](CCC(=O)O)C(=O)N[C@@H](CCCCN)C(=O)N[C@@H](CCCCN)C(=O)N[C@@H](Cc2c[nH]c3ccccc23)C(=O)N[C@H](C(=O)N[C@@H](CCCNC(=N)N)C(=O)N[C@@H](CCC(=O)O)C(=O)N[C@@H](Cc2ccc(O)cc2)C(=O)N[C@H](C(=O)N[C@@H](CC(N)=O)C(=O)N[C@@H](CO)C(=O)N[C@@H](CC(C)C)C(=O)N[C@@H](CCC(=O)O)C(=O)N[C@@H](CCSC)C(=O)N[C@@H](CO)C(=O)O)[C@@H](C)CC)C(C)C)NC(=O)[C@@H]2CCCN2C(=O)[C@H](CSCC(N)=O)NC(=O)[C@H](CCCCNC(=O)CCCC(C)=NOCC(=O)NCC(=O)N[C@@H](CCC(=O)O)C(=O)N[C@@H](CCCCN)C(=O)N[C@@H](CCCCN)C(=O)N[C@@H](Cc2c[nH]c3ccccc23)C(=O)N[C@H](C(=O)N[C@@H](CCCNC(=N)N)C(=O)N[C@@H](CCC(=O)O)C(=O)N[C@@H](Cc2ccc(O)cc2)C(=O)N[C@H](C(=O)N[C@@H](CC(N)=O)C(=O)N[C@@H](CO)C(=O)N[C@@H](CC(C)C)C(=O)N[C@@H](CCC(=O)O)C(=O)N[C@@H](CCSC)C(=O)N[C@@H](CO)C(=O)O)[C@@H](C)CC)C(C)C)NC(=O)[C@H](CCCCN)NC(=O)[C@H](CCCCNC(=O)CCCC(C)=NOCC(=O)NCC(=O)N[C@@H](CCC(=O)O)C(=O)N[C@@H](CCCCN)C(=O)N[C@@H](CCCCN)C(=O)N[C@@H](Cc2c[nH]c3ccccc23)C(=O)N[C@H](C(=O)N[C@@H](CCCNC(=N)N)C(=O)N[C@@H](CCC(=O)O)C(=O)N[C@@H](Cc2ccc(O)cc2)C(=O)N[C@H](C(=O)N[C@@H](CC(N)=O)C(=O)N[C@@H](CO)C(=O)N[C@@H](CC(C)C)C(=O)N[C@@H](CCC(=O)O)C(=O)N[C@@H](CCSC)C(=O)N[C@@H](CO)C(=O)O)[C@@H](C)CC)C(C)C)NC(=O)[C@@H]2CCCN2C(=O)CNC1=O)C(C)C)C(=O)N[C@@H](CC(N)=O)C(=O)N[C@@H](CO)C(=O)N[C@@H](CC(C)C)C(=O)N[C@@H](CCC(=O)O)C(=O)N[C@@H](CCSC)C(=O)N[C@@H](CO)C(=O)O` [i[VREY]4]: the “affinity of interaction with CXCL12 by HSQC NMR titration” value on 15N-labeled CXCL12 is recorded as “in the micromolar range”. In the data set with human platelets [4], the “effect on platelet aggregation induced by human plaque homogenate” value is given as “inhibited”. In addition, in the data set on mouse platelets [5], the “effect on collagen-induced platelet aggregation in blood from Cxcl12 wt/wt mice” value is reported as “diminished”. For the same compound, the “effect on binding of anti-CXCL12 antibody clone #79018 to platelets” value in data set [6] (n = 8) is reported as “diminished”. For the same compound, the “effect on binding of anti-CXCL12 antibody K15C to platelets” value in data set [6] (n = 10) is recorded as “did not result in reduced binding of K15C”. Besides, in the data set on human platelets [7], the “change of i[VREY]4 binding to human platelets on activation with collagen” value is “increased”. In addition, the “effect on internalization of CXCR4 after CXCL12 exposure” value in the data set on CXCR4 is reported as “could not be reversed”.
